IDE act: human IDE activators in live cells, primary screen, fluorescence polarization, HEK cells, FAbeta-B substrate. Insulin-degrading enzyme (Homo sapiens), P14735. FAbeta-B cleavage; 0% vehicle, 100% cell-free pure enzyme wells. activation, % at 5.96 µM. 0.073% of 340,000 active;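 active means activation above the mean of all tested compounds plus 3 SD, set per screening campaign, cut at about 17% in these data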
Target sequence (P14735 whole entry, looked up): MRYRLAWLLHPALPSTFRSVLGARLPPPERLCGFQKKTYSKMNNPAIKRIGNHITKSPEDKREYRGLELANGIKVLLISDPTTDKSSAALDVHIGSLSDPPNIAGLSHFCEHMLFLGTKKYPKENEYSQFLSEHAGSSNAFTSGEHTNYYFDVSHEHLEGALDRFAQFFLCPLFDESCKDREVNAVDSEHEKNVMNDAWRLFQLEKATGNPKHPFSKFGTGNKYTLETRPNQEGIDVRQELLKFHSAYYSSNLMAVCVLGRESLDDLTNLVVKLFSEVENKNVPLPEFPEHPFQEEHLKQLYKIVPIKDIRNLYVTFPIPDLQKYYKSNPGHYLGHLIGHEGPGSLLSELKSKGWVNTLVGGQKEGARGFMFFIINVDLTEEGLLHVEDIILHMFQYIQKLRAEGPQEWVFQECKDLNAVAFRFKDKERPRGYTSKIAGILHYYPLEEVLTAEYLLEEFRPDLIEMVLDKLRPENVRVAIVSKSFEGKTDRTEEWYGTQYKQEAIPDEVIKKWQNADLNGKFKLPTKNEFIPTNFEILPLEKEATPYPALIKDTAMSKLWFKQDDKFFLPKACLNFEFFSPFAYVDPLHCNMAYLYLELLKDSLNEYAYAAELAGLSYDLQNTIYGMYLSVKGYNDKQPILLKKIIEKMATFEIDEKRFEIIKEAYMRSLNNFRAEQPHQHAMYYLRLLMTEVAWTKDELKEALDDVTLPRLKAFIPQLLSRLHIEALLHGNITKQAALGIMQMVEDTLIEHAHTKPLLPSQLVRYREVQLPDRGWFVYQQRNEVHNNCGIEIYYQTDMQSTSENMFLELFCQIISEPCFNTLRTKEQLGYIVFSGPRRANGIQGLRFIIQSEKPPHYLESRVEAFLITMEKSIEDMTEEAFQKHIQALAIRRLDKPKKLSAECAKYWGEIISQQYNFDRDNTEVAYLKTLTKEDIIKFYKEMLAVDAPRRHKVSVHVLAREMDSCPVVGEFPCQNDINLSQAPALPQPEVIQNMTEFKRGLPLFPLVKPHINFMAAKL
HDAC3 inh: HDAC3 deacetylase inhibitors, primary screen, biochemical, fluorescence, cell-free homogeneous; Histone deacetylase 3 (Homo sapiens), O15379; recombinant HDAC3, fluorogenic peptide/trypsin coupled; inhibition, % at 8.3 µM; 0.15% of 320,000 active; in the data active means inhibition above about 26%, passing the limit was not always enough
IDE cell inh: human IDE inhibitors in live cells, primary screen, fluorescence polarization, HEK cells, FAbetaB substrate. Insulin-degrading enzyme (Homo sapiens), P14735. FAbetaB cleavage. inhibition, % at 5.59 µM. 0.41% of 320,000 active. AID 434962, 2010;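 active means percent inhibition above the average of all tested compounds plus 3 SD, set per screening campaign, cut at about 16% in these data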;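 further: IDE supplied by intact live HEK cells; FP after avidin binding of uncleaved biotin substrate so inhibition keeps polarization high; 0% = DMSO wells and 100% = 60 µM reference IDE inhibitor Ii1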
Efflux pump mplx: inhibitors of Candida efflux pumps in yeast, primary screen, S. cerevisiae, Nile Red, multiplex | inhibition, % at 10 µM | S. cerevisiae Candida pump triplex | AID 485275, 2010 | 0.44% of 330,000 active;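 active means plate passing quality check with inhibition over a set limit, or well fluorescence over plate mean plus 4 SD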;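 further: Nile Red retained in pooled yeast measured as flow cytometry median fluorescence; 0% = buffer negative control and 100% = Enniatin B positive control; higher means more Nile Red kept so more efflux inhibition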
CR mimetic SO: reduction of superoxide in aged yeast, primary screen, HTS; S. cerevisiae aged cells, superoxide DHE fluorescence; stronger effect = lower value; superoxide response (% of plate mean), % at 10 µM; 0.18% of 330,000 active;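 active means superoxide response under a set limit, about three screen SD below normal, cut at about 65% in these data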;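 further: yeast aged for seven days with compound at 30 °C before DHE staining; 100% = average MFI of all compound-treated wells on the plate with controls excluded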
TbMetRS inhib: T. brucei MetRS inhibitors, primary screen, biochemical, luminescence; methionyl-tRNA synthetase (Trypanosoma brucei brucei); purified T. brucei MetRS, ATP depletion, Kinase-Glo luminescence; inhibition, % at 11.9 µM; 0.4% of 360,000 active; AID 624268, 2012;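 active means inhibition above a per-plate cutoff of the control wells' mean inhibition plus 3 SD, cut at about 5.5% in these data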;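 further: 0% = DMSO wells median and 100% = median of wells with control inhibitor compound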
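System: purified T. brucei MetRS enzyme / Detection: Kinase-Glo luciferase luminescence reporting remaining unconsumed ATP / Medium: HEPES buffer with MgCl2, KCl, DTT, spermine, BSA, pyrophosphatase / Replication: singlicate, one well per compound / Evaluation: percent inhibition relative to median high and low control wells / Schedule: 2 h aminoacylation at 25 °C after 15 min preincubation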
IDE cell inh cf: human IDE inhibitors in live cells, confirmation, fluorescence polarization, HEK cells, FAbetaB substrate; shares compounds with IDE cell inh; FAbetaB cleavage; inhibition, % at 5.59 µM; 51% of 1,200 active;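 active means mean inhibition across triplicate wells above the cutoff set by the earlier primary insulin-degrading enzyme screen, cut at about 16% in these data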;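 further: 0% = DMSO wells and 100% = 60 µM reference IDE inhibitor Ii1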
HEK293 tox: cytotoxicity in HEK cells, cytotoxicity control for IDE inhibitor project, cell-based, luminescence; 28% of 1,200 active; shares compounds with IDE cell inh; HEK293 cytotoxicity, ATP luminescence; AID 449730, 2010; inhibition, % at 5.59 µM; in the data active means inhibition above about 22%;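 further: 0% = vehicle wells and 100% = reference cytotoxic drug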
An asterisk follows results filed as active. The list is not random: actives were taken first. Their share in the collection is about 1.4%.

`O=C1CC(=O)N(Cc2ccco2)C(=O)N1` gave IDE act -18, HDAC3 inh 6, IDE cell inh 21*, Efflux pump mplx 0, CR mimetic SO 100, TbMetRS inhib 0, IDE cell inh cf 13 and HEK293 tox 5.
`CCN(CC)c1ccc(/C=N/NC(=O)c2cccc(S(=O)(=O)Nc3ccccc3OC)c2)c(O)c1` gave IDE act -21, HDAC3 inh 12, IDE cell inh 33*, Efflux pump mplx 0, CR mimetic SO 107, TbMetRS inhib 2, IDE cell inh cf 35* and HEK293 tox 100*.
N#CC1=C(S)N=C(N)C(c2nc(-c3ccccc3)cs2)C12CCCC2 (stereo unspecified) was read as IDE act -10, HDAC3 inh 1, IDE cell inh 20*, Efflux pump mplx 0, CR mimetic SO 119, TbMetRS inhib 2, IDE cell inh cf 9 and HEK293 tox 6.
COc1ccc2c(Cl)c(C(=O)N/N=C3\CCCC(=O)C3)sc2c1 was read as IDE act -18, HDAC3 inh 5, IDE cell inh 22*, Efflux pump mplx 0, CR mimetic SO 96, TbMetRS inhib -1, IDE cell inh cf 31* and HEK293 tox 11.
`N=c1oc2c3c4c(cc2cc1C(=O)Nc1ccccc1)CCCN4CCC3` gave IDE act -30, HDAC3 inh 2, IDE cell inh 51*, Efflux pump mplx 1, CR mimetic SO 103, TbMetRS inhib -1, IDE cell inh cf 26* and HEK293 tox 21.
`CCOc1ccc(Cl)cc1/C=N/NC(=O)CNC(=O)c1ccccc1` gave IDE act -6, HDAC3 inh 4, IDE cell inh 26*, Efflux pump mplx 0, CR mimetic SO 115, TbMetRS inhib 0, IDE cell inh cf 6 and HEK293 tox 15.
Screening CCNC(=S)N1CCN(c2nc(-c3ccc(F)cc3)cs2)CC1 returned IDE act -16, HDAC3 inh 0, IDE cell inh 19*, Efflux pump mplx 0, CR mimetic SO 109, TbMetRS inhib -1, IDE cell inh cf 6 and HEK293 tox 15.
For Cc1cc(N2CCN(C(c3ccccc3)c3ccccc3)CC2)n2ncnc2n1 the results were IDE act 3, HDAC3 inh 1, IDE cell inh -1, Efflux pump mplx 0, CR mimetic SO 98 and TbMetRS inhib 0.
COc1ccccc1N=C1NC(=O)/C(=C/c2ccc(N(C)C)cc2)S1 was read as IDE act -70, HDAC3 inh 2, IDE cell inh 53*, Efflux pump mplx 0, CR mimetic SO 100, TbMetRS inhib 0, IDE cell inh cf 56* and HEK293 tox 53*.
CCOC(CCn1ccc(O)c(Cc2ccc(Cl)cc2)c1=O)OCC was read as IDE act -3, HDAC3 inh -1, IDE cell inh -2, Efflux pump mplx 0, CR mimetic SO 121 and TbMetRS inhib 0.
Screening COc1cc(/C=C2/SC(=S)N(CC3CCCO3)C2=O)ccc1O (stereo unspecified) returned IDE act -95, IDE cell inh 108*, Efflux pump mplx 1, CR mimetic SO 121, TbMetRS inhib 0, IDE cell inh cf 175* and HEK293 tox 13.
For CCN(Cc1ccccc1)C(=O)COC(=O)c1cc(S(=O)(=O)Nc2ccccc2OC)ccc1O the results were IDE act 4, HDAC3 inh -1, IDE cell inh -2, Efflux pump mplx 0, CR mimetic SO 94 and TbMetRS inhib 0.
`CCCC(=O)N1CCN(c2nc3ccc(CC)cc3s2)CC1` gave IDE act -10, HDAC3 inh -2, IDE cell inh 19*, Efflux pump mplx 0, CR mimetic SO 93, TbMetRS inhib 0, IDE cell inh cf 10 and HEK293 tox 21.
COc1cc(/C=C2\SC(=O)N(CC(=O)Nc3ccccc3F)C2=O)cc(Cl)c1O was read as IDE act -138, HDAC3 inh -3, IDE cell inh 48*, Efflux pump mplx 0, CR mimetic SO 107, TbMetRS inhib -1, IDE cell inh cf 96* and HEK293 tox 17.
Screening Nc1ccc2nc(COc3ccccc3)[nH]c2c1 returned IDE act 4, HDAC3 inh 6, IDE cell inh -3, Efflux pump mplx 0, CR mimetic SO 99 and TbMetRS inhib 0.
O=C(NC1CCN(Cc2ccccc2)CC1)c1[nH]c(C(F)(F)F)nc1-c1ccccc1 was read as TbMetRS inhib 0.
Screening COc1ccc(OCc2cc(C(=O)N3CCSCC3)no2)c(Cl)c1 returned IDE act -15, HDAC3 inh 0, IDE cell inh 18*, Efflux pump mplx 0, CR mimetic SO 118, TbMetRS inhib 1, IDE cell inh cf 11 and HEK293 tox 12.
For OC(CN1CCN(c2ccc(C(F)(F)F)cn2)CC1)c1ccccc1 (stereo unspecified) the results were IDE act -11, HDAC3 inh -4, IDE cell inh 20*, Efflux pump mplx 0, CR mimetic SO 107, TbMetRS inhib 0, IDE cell inh cf 11 and HEK293 tox 20.
`O=C(Oc1ccc(-c2ccccc2)cc1)c1ccco1` gave IDE act -1 and TbMetRS inhib 0.
Screening CCOc1ccc2oc(C(=O)OC(C(=O)NC(N)=O)C(C)C)c(C)c2c1 (stereo unspecified) returned IDE act 2, HDAC3 inh -3, IDE cell inh 2, Efflux pump mplx 0, CR mimetic SO 108 and TbMetRS inhib -1.
O=C(O)c1cccc(-n2sc3ccccc3c2=O)c1 was read as IDE act -23, HDAC3 inh inconclusive, IDE cell inh 93*, Efflux pump mplx 0, CR mimetic SO 98, TbMetRS inhib 0, IDE cell inh cf 97* and HEK293 tox 8.

Assay outcomes (PubChem BioAssay)
